Data on two compounds can be found in ChEMBL document CHEMBL1759921, “N5-phosphonoacetyl-L-ornithine (PALO): a convenient synthesis and investigation of influence on regulation of amino acid biosynthetic genes in Saccharomyces cerevisiae” (Bioorg Med Chem Lett, 2011).

SMILES strings stand for the structures. Calls of active or inactive are those of the source. The calls are words filed in the database; no cut-off is given here.

Holding throughout (type): functional, organism-based
Assay [1] has as its system Saccharomyces cerevisiae. Briefly: Decrease in ARG5,6 mRNA level in Saccharomyces cerevisiae BY4741 at 1 mg/ml by Northern blot analysis relative to control. The gist of the method: (§1)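 BY4741 inoculated from a saturated culture (30 °C, YPD) into minimal medium with leucine, methionine, uracil and histidine. Treatments were added at inoculation: 15 µM PALO in 50 mM potassium phosphate pH 6.8, buffer alone (untreated), 1 mg/mL L-arginine, or both. Cells grown at 30 °C and harvested at mid-log (OD600 0.4–0.6). mRNA measured by quantitative northern blot, normalized to SCR1; mean of three replicates.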

Assay [2] relates to Saccharomyces cerevisiae. Briefly: Decrease in CPA1 mRNA level in Saccharomyces cerevisiae BY4741 at 1 mg/ml by Northern blot analysis relative to control. The gist of the method:
as §1

Assay [3] has as its system Saccharomyces cerevisiae. Briefly: Decrease in TRP5 mRNA level in Saccharomyces cerevisiae BY4741 at 1 mg/ml by Northern blot analysis relative to control. The gist of the method: as §1
Assay [4] concerns Saccharomyces cerevisiae. Description: Decrease in TAP-tagged ARG5,6 protein level in Saccharomyces cerevisiae YSC1178-7500224 at 1 mg/ml by Western blotting analysis relative to control. The gist of the method: (§2)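 TAP-tagged strains (BY4741 background, untagged BY4741 as control) were grown from a saturated culture in supplemented minimal medium. At inoculation they received 15 µM PALO in 50 mM potassium phosphate pH 6.8, buffer alone, 1 mg/mL L-arginine, or both. Cells grown at 30 °C and harvested at OD600 0.4–0.6. Extracts were western blotted with anti-TAP antibody, with Coomassie-stained duplicate gels as loading controls. Band intensity was quantified.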
On the technique in general: A western blot detects proteins with antibodies after separation by electrophoresis.

The test system of assay [5] is Saccharomyces cerevisiae. Description: Decrease in TAP-tagged CPA1 protein level in Saccharomyces cerevisiae YSC1178-7502950 at 1 mg/ml by Western blotting analysis relative to control. An outline of the steps: as §2
For assay [6], the system named is Saccharomyces cerevisiae. Description: Decrease in TAP-tagged TRP5 protein level in Saccharomyces cerevisiae YSC1178-7500415 at 1 mg/ml by Western blotting analysis relative to control. The gist of the method:
as §2

In assay [7] the test system is Saccharomyces cerevisiae. Description: Increase in ARG5,6 mRNA level in Saccharomyces cerevisiae BY4741 at 15 uM by Northern blot analysis relative to control. An outline of the steps: as §1
Assay [8] has as its system Saccharomyces cerevisiae. Description: Increase in CPA1 mRNA level in Saccharomyces cerevisiae BY4741 at 15 uM by Northern blot analysis relative to control. The gist of the method:
as §1

The test system of assay [9] is Saccharomyces cerevisiae. Description: Increase in TRP5 mRNA level in Saccharomyces cerevisiae BY4741 at 15 uM by Northern blot analysis relative to control. The gist of the method:
as §1

Assay [10] relates to Saccharomyces cerevisiae. Briefly: Decrease in ARG5,6 mRNA level in Saccharomyces cerevisiae BY4741 at 15 uM by Northern blot analysis in presence of arginine relative to control. The gist of the method: as §1
For assay [11], the system named is Saccharomyces cerevisiae. Briefly: Decrease in CPA1 mRNA level in Saccharomyces cerevisiae BY4741 at 15 uM by Northern blot analysis in presence of arginine relative to control. An outline of the steps: as §1
The test system of assay [12] is Saccharomyces cerevisiae. Briefly: Decrease in TRP5 mRNA level in Saccharomyces cerevisiae BY4741 at 15 uM by Northern blot analysis in presence of arginine relative to control. An outline of the steps:
as §1

The test system of assay [13] is Saccharomyces cerevisiae. Description: Increase in TAP-tagged ARG5,6 protein level in Saccharomyces cerevisiae YSC1178-7500224 at 15 uM by Western blotting analysis relative to control. The gist of the method: as §2
For assay [14], the system named is Saccharomyces cerevisiae. Briefly: Increase in TAP-tagged CPA1 protein level in Saccharomyces cerevisiae YSC1178-7502950 at 15 uM by Western blotting analysis relative to control. An outline of the steps:
as §2

In assay [15] the test system is Saccharomyces cerevisiae. Description: Increase in TAP-tagged TRP5 protein level in Saccharomyces cerevisiae YSC1178-7500415 at 15 uM by Western blotting analysis relative to control. An outline of the steps:
as §2

The test system of assay [16] is Saccharomyces cerevisiae. Briefly: Decrease in TAP-tagged ARG5,6 protein level in Saccharomyces cerevisiae YSC1178-7500224 at 15 uM by Western blotting analysis in presence of arginine relative to control. The gist of the method:
as §2

For assay [17], the system named is Saccharomyces cerevisiae. Briefly: Decrease in TAP-tagged CPA1 protein level in Saccharomyces cerevisiae YSC1178-7502950 at 15 uM by Western blotting analysis in presence of arginine relative to control. An outline of the steps:
as §2

Assay [18] relates to Saccharomyces cerevisiae. Description: Decrease in TAP-tagged TRP5 protein level in Saccharomyces cerevisiae YSC1178-7500415 at 15 uM by Western blotting analysis in presence of arginine relative to control. An outline of the steps: as §2
Assay [19] relates to Saccharomyces cerevisiae. Briefly: Effect on growth rate in Saccharomyces cerevisiae BY4741. The gist of the method:
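Growth followed at 30 °C in nitrogen-limiting medium: 2% dextrose, 1 mM ammonium sulfate, 100 µM potassium phosphate pH 6.8, and 10 µg/mL each of leucine, methionine, uracil and histidine.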

In the case of `N=C(N)NCCC[C@H](N)C(=O)O`, the result in assay [1], in assay [2], in assay [4] and in assay [5] was Active. Moreover, the result in [3] and in assay [6] was inactive.

With `N[C@@H](CCCNC(=O)CP(=O)(O)O)C(=O)O`, the outcome in assay [7], in assay [8], in assay [9], in [12], in [13] and in [14] was inactive. Moreover, the result in assay [15], in [18] and in [19] was inactive. The result in assay [10], in assay [11], in assay [16] and in assay [17] was Active.
